How the values were obtained:
Cavia porcellus [1] = assay: Antibronchospatic activity determined by histamine stimulated bronchospasm inhibition in guinea pigs after(i.v.) administration; assay type: functional, Bronchiole
Summary of the method: (§1)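 Guinea pigs, Konzett–Rössler preparation. Bronchospasm was induced with histamine. Compound was given iv (1 mL/kg) 1 min before the agonist, dissolved in saline or saline with slight excess HCl or CH3SO3H (pH 3.5–4). Three doses were tested in duplicate, chosen to give 20–90% inhibition. ID75 was read graphically from log dose–response curves.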

Rattus norvegicus [2] = assay: Rat PCA Test(50% inhibition of spot areas)in the female albino rats after (ip) administration in 10% aqueous acacia gum; value ranges from 206-307; assay type: functional; details: read-out: ID50 (the source's name)
Summary of the method: (§2)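 Female albino rats (200–250 g) received intradermal ventral injections of rat anti-egg-albumin antiserum; donors were raised with egg albumin im plus H. pertussis ip, and serum was taken at 12 days. 24 h later, compound was given ip in 10% acacia gum (10 mL/kg), 10 rats/group. Challenge 30 min later was iv 0.3% egg albumin plus 1% Evans blue. Blued areas were measured 30 min after challenge.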

[3] = In vivo toxic effect was determined in mouse after intraperitoneal administration with 10% aqueous acacia gum; value ranges from 3.43-5.07; assay type: toxicity, organism-based; details: ip
Summary of the method: (§3)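 Female albino mice (20-30 g), 10 animals per dose, dosed intraperitoneally with compound in solution or suspension; compounds tested as salts unless noted. Mortality was recorded over 7 days.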

Rattus norvegicus [4] = assay: Inhibition of mast cell degranulation was assessed in female albino rats at a dose of 47 umol/kg iv; assay type: functional
Rattus norvegicus [5] = assay: Rat PCA Test(50% inhibition of spot areas)in the female albino rats after (ip) administration in 10% aqueous acacia gum; value ranges from 43-53; assay type: functional; details: read-out: ID50 (the source's name); summary of the method: as §2
Rattus norvegicus [6] = assay: Rat PCA Test(50% inhibition of spot areas)in the female albino rats after oral administration in 10% aqueous acacia gum; assay type: functional; details: read-out: ID50 (the source's name)
Summary of the method: (§4)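 Female rats (200-250 g) were passively sensitized by ventral intradermal anti-egg-albumin antiserum. This was raised in rats by intramuscular 1% egg albumin plus ip H. pertussis vaccine, with serum taken at 12 days. After 24 h, groups of 10 were dosed orally with compound or vehicle (10 mL/kg). At 60 min, iv challenge used 0.3% egg albumin with 1% Evans blue. Blued areas were measured after 30 min.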

[7] = In vivo toxic effect was determined in mouse after intraperitoneal administration with 10% aqueous acacia gum; value ranges from 0.57-1.04; assay type: toxicity, organism-based; details: ip; summary of the method: as §3
[8] = In vivo toxic effect was determined in mouse after oral administration with 10% aqueous acacia gum; value ranges from 0.99-1.61; assay type: toxicity, organism-based
Summary of the method: (§5)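 Female albino mice, 20-30 g. Compound given orally as solution or suspension in 10% aqueous acacia gum, 10 animals per dose. Deaths recorded over 7 days.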

Rattus norvegicus [9] = assay: Inhibition of mast cell degranulation was assessed in female albino rats at a dose of 48 umol/kg iv; assay type: functional
Rattus norvegicus [10] = assay: Rat PCA Test(50% inhibition of spot areas)in the female albino rats after (ip) administration in 10% aqueous acacia gum; value ranges from […]; assay type: functional; details: read-out: ID50 (the source's name); summary of the method: as §2
[11] = In vivo toxic effect was determined in mouse after intraperitoneal administration with 10% aqueous acacia gum; value ranges from 0.55-1.17; assay type: toxicity, organism-based; details: ip; summary of the method: as §3
[12] = In vivo toxic effect was determined in mouse after oral administration with 10% aqueous acacia gum; value ranges from 0.69-1.33; assay type: toxicity, organism-based; summary of the method: as §5
Rattus norvegicus [13] = assay: Inhibition of mast cell degranulation was assessed in female albino rats at a dose of 28 umol/kg iv; assay type: functional
Rattus norvegicus [14] = assay: Rat PCA Test(50% inhibition of spot areas)in the female albino rats after oral administration in 10% aqueous acacia gum; value ranges from 80-130; assay type: functional; details: read-out: ID50 (the source's name); summary of the method: as §4
[15] = In vivo toxic effect was determined in mouse after intraperitoneal administration with 10% aqueous acacia gum; value ranges from 2.17-4.89; assay type: toxicity, organism-based; details: ip; summary of the method: as §3
[16] = In vivo toxic effect was determined in mouse after oral administration with 10% aqueous acacia gum; value ranges from 5.08-7.62; assay type: toxicity, organism-based; summary of the method: as §5
Rattus norvegicus [17] = assay: Rat PCA Test(50% inhibition of spot areas)in the female albino rats after (ip) administration in 10% aqueous acacia gum; assay type: functional; details: read-out: ID50 (the source's name); summary of the method: as §2
[18] = In vivo toxic effect was determined in mouse after intraperitoneal administration with 10% aqueous acacia gum; value ranges from 4.25-7.74; assay type: toxicity, organism-based; details: ip; summary of the method: as §3
Rattus norvegicus [19] = assay: Rat PCA Test(50% inhibition of spot areas)in the female albino rats after oral administration in 10% aqueous acacia gum; value ranges from 30-108; assay type: functional; details: read-out: ID50 (the source's name); summary of the method: as §4
Rattus norvegicus [20] = assay: Rat PCA Test(50% inhibition of spot areas)in the female albino rats after (ip) administration in 10% aqueous acacia gum; value ranges from 141-206; assay type: functional; details: read-out: ID50 (the source's name); summary of the method: as §2
[21] = In vivo toxicity in mouse after oral administration with 10% aqueous acacia gum; assay type: organism-based; summary of the method: as §5
Mus musculus = assay: In vivo toxic effect was determined in mouse after intraperitoneal administration with 10% aqueous acacia gum; NA means poorly absorbed; assay type: toxicity, organism-based; details: ip; summary of the method: as §3
Rattus norvegicus [22] = assay: Inhibition of mast cell degranulation was assessed in female albino rats at a dose of 35 umol/kg iv; assay type: functional
Rattus norvegicus [23] = assay: Rat PCA Test(50% inhibition of spot areas)in the female albino rats after (ip) administration in 10% aqueous acacia gum; value ranges from 115-142; assay type: functional; details: read-out: ID50 (the source's name); summary of the method: as §2
Rattus norvegicus [24] = assay: Inhibition of mast cell degranulation was assessed in female albino rats at a dose of 45 umol/kg iv administration; assay type: functional
Rattus norvegicus [25] = assay: Rat PCA Test(50% inhibition of spot areas)in the female albino rats after oral administration in 10% aqueous acacia gum;Value ranges from (2-34); assay type: functional; details: read-out: ID50 (the source's name); summary of the method: as §4
Rattus norvegicus [26] = assay: Rat PCA Test(50% inhibition of spot areas)in the female albino rats after oral administration in 10% aqueous acacia gum; Value ranges from (60-123); assay type: functional; details: read-out: ID50 (the source's name); summary of the method: as §4
[27] = In vivo toxic effect was determined in mouse after intraperitoneal administration with 10% aqueous acacia gum; value ranges from 0.67-1.21; assay type: toxicity, organism-based; details: ip; summary of the method: as §3
Rattus norvegicus [28] = assay: Inhibition of mast cell degranulation was assessed in female albino rats at a dose of 43 umol/kg iv; assay type: functional
Cavia porcellus [29] = assay: Antibronchospatic activity was determined by inhibition of histamine stimulated bronchospasm in guinea pigs after (i.v.) administration; assay type: functional, Bronchiole; summary of the method: as §1
Rattus norvegicus [30] = assay: Rat PCA Test(50% inhibition of spot areas)in the female albino rats after (ip) administration in 10% aqueous acacia gum; value ranges from 41.2-87.3; assay type: functional; details: read-out: ID50 (the source's name); summary of the method: as §2
Rattus norvegicus [31] = assay: Inhibition of mast cell degranulation was assessed in female albino rats at a dose of 23 umol/kg iv; assay type: functional
Rattus norvegicus [32] = assay: Rat PCA Test(50% inhibition of spot areas)in the female albino rats after oral administration in 10% aqueous acacia gum; value ranges from 8-11; assay type: functional; details: read-out: ID50 (the source's name); summary of the method: as §4

COC(=O)CCN1CCN(c2ccccn2)CC1.Cl
ID75 (Cavia porcellus [1]): 3.5 µM/kg | ED50 (Rattus norvegicus [2]): 252 µmol/kg | LD50 [3]: 4020 µmol/kg

COc1ccc(NC(=O)CCN2CCN(c3ccccn3)CC2)cc1.Cl.Cl
inhibition in vivo at 47 µmol/kg (Rattus norvegicus [4]): 19% | ID75 (Cavia porcellus [1]): 0.24 µM/kg | ED50 (Rattus norvegicus [5]): 48 µmol/kg | ED50 (Rattus norvegicus [6]): > 95 µmol/kg | LD50 [7]: 710 µmol/kg | LD50 [8]: 1160 µmol/kg

Cl.Cl.O=C(CCN1CCN(c2ccccn2)CC1)Nc1ccc(Cl)cc1
inhibition in vivo at 48 µmol/kg (Rattus norvegicus [9]): 0% | ED50 (Rattus norvegicus [10]): 43 µmol/kg | ED50 (Rattus norvegicus [6]): > 96 µmol/kg | LD50 [11]: 620 µmol/kg | LD50 [12]: 960 µmol/kg

CC(O)c1ccc(NC(=O)CCN2CCN(c3ccccn3)CC2)cc1 (stereo unspecified)
inhibition in vivo at 28 µmol/kg (Rattus norvegicus [13]): 22% | ID75 (Cavia porcellus [1]): 0.48 µM/kg | ED50 (Rattus norvegicus [14]): 103 µmol/kg | LD50 [15]: 3250 µmol/kg | LD50 [16]: 5970 µmol/kg

O=C(O)CCN1CCN(c2ccccn2)CC1
ID75 (Cavia porcellus [1]): 5.23 µM/kg | ED50 (Rattus norvegicus [17]): > 1280 µmol/kg | LD50 [18]: 5540 µmol/kg

CSc1ccc(NC(=O)CCN2CCN(c3ccccn3)CC2)cc1
inhibition in vivo at 28 µmol/kg (Rattus norvegicus [13]): 50% | ID75 (Cavia porcellus [1]): 0.17 µM/kg | ED50 (Rattus norvegicus [19]): 57 µmol/kg | ED50 (Rattus norvegicus [20]): 171 µmol/kg | LD50 [21]: > 8400 µmol/kg | LD50 (Mus musculus): Not Active

CCOC(=O)C(=O)Nc1ccc(NC(=O)CCN2CCN(c3ccccn3)CC2)cc1
inhibition in vivo at 35 µmol/kg (Rattus norvegicus [22]): 7% | ID75 (Cavia porcellus [1]): 0.23 µM/kg | ED50 (Rattus norvegicus [23]): 127 µmol/kg | LD50 [21]: > 7050 µmol/kg

Cc1cccc(C)c1NC(=O)CCN1CCN(c2ccccn2)CC1
inhibition in vivo at 45 µmol/kg (Rattus norvegicus [24]): 27% | ED50 (Rattus norvegicus [25]): 8 µmol/kg | ED50 (Rattus norvegicus [26]): 86 µmol/kg | LD50 [27]: 810 µmol/kg

O=C([O-])c1cc(=O)c2c(OCC(O)COc3cccc4oc(C(=O)[O-])cc(=O)c34)cccc2o1.[Na+].[Na+] [CROMOLYN SODIUM]
inhibition in vivo at 43 µmol/kg (Rattus norvegicus [28]): 83% | ID75 (Cavia porcellus [29]): >21 µM/kg | ED50 (Rattus norvegicus [30]): 60 µmol/kg | ED50 (Rattus norvegicus [6]): > 640 µmol/kg | LD50 [21]: > 6410 µmol/kg | LD50 (Mus musculus): Not Active

O=c1[nH]c2ccccc2n1CCCN1CCN(C(c2ccccc2)c2ccccc2)CC1 [OXATOMIDE]
inhibition in vivo at 23 µmol/kg (Rattus norvegicus [31]): 40% | ID75 (Cavia porcellus [1]): 0.08 µM/kg | ED50 (Rattus norvegicus [32]): 9 µmol/kg | LD50 [21]: > 7300 µmol/kg
